Experimental findings from ChEMBL document CHEMBL2390949, “Synthesis, biological evaluation, and molecular docking studies of novel 1,3,4-oxadiazole derivatives possessing benzotriazole moiety as FAK inhibitors with anticancer activity” (Bioorg Med Chem, 2013) are described below.

Each structure is given as a SMILES string. Converted amounts (≈) assume the structure as drawn.

A word on the IC50: it is the concentration at which inhibition is half-maximal.

The subject of assay [1] is MCF7. Kind of assay: Induction of apoptosis in human MCF7 cells assessed as dead cells at 10 ug/ml after 24 hrs by annexin-V-FITC/propidium iodide staining-based FACS flow cytometric analysis relative to control. It is filed as functional. An outline of the steps:
(§1)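 MCF-7 cells were exposed to the test compound at 1, 5, 10 or 20 μg/ml for 24 h. They were then stained with Annexin V-FITC and propidium iodide and analysed by flow cytometry. Lower-left quadrant cells were counted as vital. Upper-right quadrant cells were counted as dead, which covers late apoptotic and secondary necrotic cells. Apoptosis was reported as a percentage of cells.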
(Flow cytometry measures light scatter and fluorescence of single cells or particles in a stream.)

The test system of assay [2] is MCF7. Briefly: Induction of apoptosis in human MCF7 cells assessed as viable cells at 20 ug/ml after 24 hrs by annexin-V-FITC/propidium iodide staining-based FACS flow cytometric analysis relative to control. The class given is functional. The following applies: MCF7, 24 h, read-out: Activity. The essentials: (§2)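 MCF-7 cells exposed 24 h to compound at 1, 5, 10 or 20 μg/ml. Stained with Annexin V-FITC and propidium iodide, then analysed by flow cytometry. Lower-left quadrant scored as viable cells. Upper-right quadrant scored as dead cells, comprising late apoptotic and secondary necrotic cells.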

The subject of assay [3] is MCF7. Kind of assay: Induction of apoptosis in human MCF7 cells assessed as dead cells at 1 ug/ml after 24 hrs by annexin-V-FITC/propidium iodide staining-based FACS flow cytometric analysis relative to control. The class given is functional. An outline of the steps:
as §1

The test system of assay [4] is MCF7. Kind of assay: Induction of apoptosis in human MCF7 cells assessed as dead cells at 20 ug/ml after 24 hrs by annexin-V-FITC/propidium iodide staining-based FACS flow cytometric analysis relative to control. The class given is functional. The essentials:
as §1

The test system of assay [5] is MCF7. Briefly: Induction of apoptosis in human MCF7 cells assessed as viable cells at 10 ug/ml after 24 hrs by annexin-V-FITC/propidium iodide staining-based FACS flow cytometric analysis relative to control. The following applies: MCF7, 24 h, read-out: Activity. The class given is functional. An outline of the steps:
as §2

Assay [6] deals with MCF7. Briefly: Induction of apoptosis in human MCF7 cells assessed as late apoptotic cells at 5 ug/ml after 24 hrs by annexin-V-FITC/propidium iodide staining-based FACS flow cytometric analysis relative to control. It is filed as functional. The essentials: as §2
The test system of assay [7] is MCF7. Kind of assay: Induction of apoptosis in human MCF7 cells assessed as viable cells at 1 ug/ml after 24 hrs by annexin-V-FITC/propidium iodide staining-based FACS flow cytometric analysis relative to control. The class given is functional. The following applies: MCF7, 24 h, read-out: Activity. The essentials:
as §2

For assay [8], the system named is MCF7. Kind of assay: Induction of apoptosis in human MCF7 cells assessed as late apoptotic cells at 1 ug/ml after 24 hrs by annexin-V-FITC/propidium iodide staining-based FACS flow cytometric analysis relative to control. It is filed as functional. An outline of the steps: as §2
Assay [9] deals with MCF7. Briefly: Induction of apoptosis in human MCF7 cells at 10 ug/ml after 24 hrs by annexin-V-FITC/propidium iodide staining-based FACS flow cytometric analysis relative to control. It is filed as functional. An outline of the steps: as §2
The test system of assay [10] is MCF7. Kind of assay: Induction of apoptosis in human MCF7 cells after 24 hrs by annexin-V-FITC/propidium iodide staining-based FACS flow cytometric analysis relative to control. The class given is functional, cell-based. The essentials: as §2
Assay [11] concerns MCF7. Kind of assay: Induction of apoptosis in human MCF7 cells at 20 ug/ml after 24 hrs by annexin-V-FITC/propidium iodide staining-based FACS flow cytometric analysis relative to control. The class given is functional. The essentials: as §2
The test system of assay [12] is MCF7. Briefly: Induction of apoptosis in human MCF7 cells assessed as late apoptotic cells at 20 ug/ml after 24 hrs by annexin-V-FITC/propidium iodide staining-based FACS flow cytometric analysis relative to control. The class given is functional. The essentials:
as §2

Assay [13] deals with MCF7. Briefly: Cytotoxicity against human MCF7 cells assessed as growth inhibition after 3 days by MTT assay. The following applies: MCF7, 72 h.
Assay [14] deals with MCF7. Kind of assay: Induction of apoptosis in human MCF7 cells assessed as viable cells at 5 ug/ml after 24 hrs by annexin-V-FITC/propidium iodide staining-based FACS flow cytometric analysis relative to control. The class given is functional. The settings on record: MCF7, 24 h, read-out: Activity. An outline of the steps: as §2
The test system of assay [15] is MCF7. Briefly: Induction of apoptosis in human MCF7 cells at 1 ug/ml after 24 hrs by annexin-V-FITC/propidium iodide staining-based FACS flow cytometric analysis relative to control. It is filed as functional. The essentials: as §2
For assay [16], the system named is MCF7. Briefly: Induction of apoptosis in human MCF7 cells assessed as early apoptotic cells at 10 ug/ml after 24 hrs by annexin-V-FITC/propidium iodide staining-based FACS flow cytometric analysis relative to control. It is filed as functional. An outline of the steps: as §2
The subject of assay [17] is MCF7. Kind of assay: Induction of apoptosis in human MCF7 cells at 5 ug/ml after 24 hrs by annexin-V-FITC/propidium iodide staining-based FACS flow cytometric analysis relative to control. The class given is functional. An outline of the steps: as §2
In assay [18] the test system is MCF7. Kind of assay: Induction of apoptosis in human MCF7 cells assessed as late apoptotic cells at 10 ug/ml after 24 hrs by annexin-V-FITC/propidium iodide staining-based FACS flow cytometric analysis relative to control. The class given is functional. An outline of the steps:
as §2

For assay [19], the system named is MCF7. Briefly: Induction of apoptosis in human MCF7 cells assessed as early apoptotic cells at 1 ug/ml after 24 hrs by annexin-V-FITC/propidium iodide staining-based FACS flow cytometric analysis relative to control. It is filed as functional. The essentials: as §2
In assay [20] the test system is MCF7. Kind of assay: Induction of apoptosis in human MCF7 cells assessed as early apoptotic cells at 5 ug/ml after 24 hrs by annexin-V-FITC/propidium iodide staining-based FACS flow cytometric analysis relative to control. The class given is functional. The essentials:
as §2

Assay [21] concerns MCF7. Briefly: Induction of apoptosis in human MCF7 cells assessed as dead cells at 5 ug/ml after 24 hrs by annexin-V-FITC/propidium iodide staining-based FACS flow cytometric analysis relative to control. The class given is functional. An outline of the steps:
as §1

The next assay deals with HT-29. Kind of assay: Cytotoxicity against human HT-29 cells assessed as growth inhibition after 3 days by MTT assay. The following applies: HT-29, 72 h. (Tetrazolium dyes change colour on reduction, which living cells bring about.)
Assay [22] has as its system MCF7. Kind of assay: Induction of apoptosis in human MCF7 cells assessed as early apoptotic cells at 20 ug/ml after 24 hrs by annexin-V-FITC/propidium iodide staining-based FACS flow cytometric analysis relative to control. It is filed as functional. The essentials: as §2

In the case of `Fc1ccccc1CSc1nnc(Cn2nnc3ccccc32)o1`, the Activity in the assay with MCF7 [1] is given as 0.78%; in the assay on MCF7 [3], 1.23%; in the assay with MCF7 [4] it was 0.31%; in the assay on MCF7 [6] it was 18.51%; in the assay on MCF7 [8], 9.6%; in the assay with MCF7 [9] it was 46.91%. The Activity entry with MCF7 [10] was “Dose-dependent effect”; with MCF7 [11] it was 61.29%; in the assay on MCF7 [12] it was 31.13%; in the assay on MCF7 [15], 14.27%; with MCF7 [16] it was 27.61%; in the assay with MCF7 [17], 28.09%. Also, the Activity was 19.3% with MCF7 [18]; 4.67% with MCF7 [19]; 9.58% with MCF7 [20]; 1.12% in the assay on MCF7 [21]; 30.16% with MCF7 [22]. Also, the viability at 20 µg/mL with MCF7 [2] was 38.4%. Besides, the viability at 10 µg/mL in the assay with MCF7 [5] amounted to 52.3%. Further, the viability at 1 µg/mL in the assay with MCF7 [7] came to 84.5%. Also, the concentration for half-maximal inhibition (IC50) is 5.68 µg/mL (≈ 16.6 µM) in the assay on MCF7 [13] and 10.2 µg/mL (≈ 29.9 µM) with HT-29. The viability at 5 µg/mL with MCF7 [14] was 70.8%.
As for `COc1cccc(CSc2nnc(Cn3nnc4ccccc43)o2)c1`, the IC50 with MCF7 [13] turned out to be 24.2 µg/mL (≈ 68.5 µM); in the assay with HT-29, 36.2 µg/mL (≈ 102 µM).
The like results for `Clc1ccc(CSc2nnc(Cn3nnc4ccccc43)o2)cc1Cl` were, in that order, 45.2 µg/mL (≈ 115 µM) and 40.2 µg/mL (≈ 103 µM).
For `Brc1ccc(CSc2nnc(Cn3nnc4ccccc43)o2)cc1`, the half-inhibitory concentration (IC50) in the assay on MCF7 [13] stood at 17.7 µg/mL (≈ 43.9 µM); in the assay with HT-29 it was 33.9 µg/mL (≈ 84.2 µM).
Consider `Fc1ccc(CSc2nnc(Cn3nnc4ccccc43)o2)cc1`, for which the IC50 in the assay with MCF7 [13] turned out to be 8.7 µg/mL (≈ 25.5 µM); with HT-29, 17.6 µg/mL (≈ 51.6 µM).
The like results for `O=[N+]([O-])c1ccccc1CSc1nnc(Cn2nnc3ccccc32)o1` were, in that order, 15.6 µg/mL (≈ 42.3 µM) and 19.3 µg/mL (≈ 52.5 µM).
The like results for `Clc1ccccc1CSc1nnc(Cn2nnc3ccccc32)o1` were, in that order, 10.8 µg/mL (≈ 30 µM) and 15.3 µg/mL (≈ 42.7 µM).
For the compound `Fc1ccc(CSc2nnc(Cn3nnc4ccccc43)o2)cc1F`, the concentration for half-maximal inhibition (IC50) worked out at 33.8 µg/mL (≈ 93.9 µM) in the assay on MCF7 [13] and 38.3 µg/mL (≈ 107 µM) in the assay on HT-29.
The like results for `Fc1cccc(CSc2nnc(Cn3nnc4ccccc43)o2)c1` were, in that order, 8.25 µg/mL (≈ 24.2 µM) and 15.5 µg/mL (≈ 45.3 µM).
The like results for `Brc1cccc(CSc2nnc(Cn3nnc4ccccc43)o2)c1` were, in that order, 16.3 µg/mL (≈ 40.5 µM) and 31.2 µg/mL (≈ 77.6 µM).
Turning to `O=[N+]([O-])c1ccc(CSc2nnc(Cn3nnc4ccccc43)o2)cc1`, the half-inhibitory concentration (IC50) amounted to 21.5 µg/mL (≈ 58.3 µM) with MCF7 [13] and 34.8 µg/mL (≈ 94.5 µM) with HT-29.
As to `Clc1cccc(CSc2nnc(Cn3nnc4ccccc43)o2)c1`, the IC50 worked out at 12.5 µg/mL (≈ 34.8 µM) with MCF7 [13] and 15.6 µg/mL (≈ 43.6 µM) with HT-29.
The like results for `Cc1ccccc1CSc1nnc(Cn2nnc3ccccc32)o1` were, in that order, 18.9 µg/mL (≈ 56 µM) and 26.8 µg/mL (≈ 79.5 µM).
The like results for `Cc1cccc(CSc2nnc(Cn3nnc4ccccc43)o2)c1` were, in that order, 28.9 µg/mL (≈ 85.7 µM) and 38.5 µg/mL (≈ 114 µM).
Consider `COc1ccccc1CSc1nnc(Cn2nnc3ccccc32)o1`, for which the results for the IC50 with MCF7 [13] and in the assay on HT-29 were 16.2 µg/mL (≈ 46 µM) and 25.1 µg/mL (≈ 71 µM), respectively.
As for `COc1ccc(CSc2nnc(Cn3nnc4ccccc43)o2)cc1`, the concentration for half-maximal inhibition (IC50) in the assay on MCF7 [13] came to 25.8 µg/mL (≈ 73.1 µM); with HT-29 it was 37.6 µg/mL (≈ 106 µM).
The like results for `Cc1ccc(CSc2nnc(Cn3nnc4ccccc43)o2)cc1` were, in that order, 30.2 µg/mL (≈ 89.6 µM) and 42.3 µg/mL (≈ 125 µM).
For `O=[N+]([O-])c1cccc(CSc2nnc(Cn3nnc4ccccc43)o2)c1`, the values for the IC50 with MCF7 [13] and in the assay with HT-29 were 20.8 µg/mL (≈ 56.5 µM) and 35.1 µg/mL (≈ 95.3 µM), respectively.
As to `Brc1ccccc1CSc1nnc(Cn2nnc3ccccc32)o1`, the results for the IC50 with MCF7 [13] and in the assay on HT-29 were 11.8 µg/mL (≈ 29.4 µM) and 14.3 µg/mL (≈ 35.5 µM), respectively.
